Test results: ChEMBL document CHEMBL1158602, “Dihydro-pyrano[2,3-b]pyridines and tetrahydro-1,8-naphthyridines as CB1 receptor inverse agonists: synthesis, SAR and biological evaluation” (Bioorg Med Chem Lett, 2010)

Assays:
[1] = system: Rattus norvegicus; assay: Toxicity in diet-induced obese rat assessed as change in body weight at 3 mg/kg, po after 18 hrs (RVb = 10 g); type: organism-based; parameters: dose 3 mg/kg, route oral; conditions: in vivo
[2] = system: Rattus norvegicus; assay: Toxicity in diet-induced obese rat assessed as suppression in food intake at 3 mg/kg, po after 18 hrs; type: organism-based; parameters: dose 3 mg/kg, route oral; conditions: in vivo
[3] = molecular target: GABA-A receptor; agonist GABA site; assay: Partial agonist activity at human GABAA receptor; type: functional
[4] = molecular target: GABA-A receptor; agonist GABA site (Homo sapiens) (UniProt P14867+P47870+P28472+P48169+P34903+P18505+P47869+P31644+Q16445); assay: Partial agonist activity at human GABAA receptor at 3 uM; type: functional
[5] = molecular target: Cannabinoid receptor 1 (Homo sapiens, UniProt P21554); assay: Binding affinity to human CB1 receptor
Cannabinoid receptor 1, sequence (P21554 whole entry): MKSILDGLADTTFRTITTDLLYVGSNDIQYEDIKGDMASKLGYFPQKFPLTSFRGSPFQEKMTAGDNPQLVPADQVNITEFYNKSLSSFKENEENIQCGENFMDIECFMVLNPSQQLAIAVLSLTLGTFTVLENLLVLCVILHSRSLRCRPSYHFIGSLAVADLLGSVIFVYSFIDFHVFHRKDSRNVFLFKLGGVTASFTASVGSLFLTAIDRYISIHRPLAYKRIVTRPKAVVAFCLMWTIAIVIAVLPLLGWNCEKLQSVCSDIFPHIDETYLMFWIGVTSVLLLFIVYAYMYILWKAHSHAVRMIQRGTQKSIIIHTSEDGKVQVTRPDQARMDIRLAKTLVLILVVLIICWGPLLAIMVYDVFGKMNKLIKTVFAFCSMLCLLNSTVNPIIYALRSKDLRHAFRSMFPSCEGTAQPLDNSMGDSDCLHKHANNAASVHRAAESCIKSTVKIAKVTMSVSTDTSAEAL

[6] = molecular target: Cannabinoid receptor 2 (Homo sapiens, UniProt P34972); assay: Binding affinity to human CB2 receptor
Cannabinoid receptor 2, sequence (P34972 whole entry): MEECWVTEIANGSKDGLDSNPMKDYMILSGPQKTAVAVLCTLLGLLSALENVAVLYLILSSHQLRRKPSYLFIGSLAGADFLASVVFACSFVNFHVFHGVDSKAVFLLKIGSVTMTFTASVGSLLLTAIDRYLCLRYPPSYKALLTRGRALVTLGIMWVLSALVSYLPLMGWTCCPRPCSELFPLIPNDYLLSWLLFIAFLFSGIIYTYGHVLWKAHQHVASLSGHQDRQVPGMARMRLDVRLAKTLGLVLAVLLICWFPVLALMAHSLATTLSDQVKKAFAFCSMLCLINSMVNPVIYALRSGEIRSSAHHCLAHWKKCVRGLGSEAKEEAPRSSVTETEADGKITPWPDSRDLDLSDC

[7] = system: Rattus norvegicus; assay: Toxicity in diet-induced obese rat assessed as change in body weight at 3 mg/kg, po after 18 hrs (RVb = 5 g); type: organism-based; parameters: dose 3 mg/kg, route oral; conditions: in vivo
[8] = Oral bioavailability in rat at 1 mg/kg, iv after 4 hrs; type: ADME, organism-based; conditions: in vivo
[9] = Half life in rat at 1 mg/kg, iv after 4 hrs; type: ADME, organism-based; parameters: dose 1 mg/kg, route intravenous; conditions: in vivo
[10] = Clearance in rat plasma at 1 mg/kg, iv after 4 hrs; type: ADME, organism-based; parameters: dose 1 mg/kg, route intravenous
[11] = molecular target: Voltage-gated inwardly rectifying potassium channel KCNH2 (Homo sapiens, UniProt Q12809)
Voltage-gated inwardly rectifying potassium channel KCNH2, sequence (Q12809 whole entry): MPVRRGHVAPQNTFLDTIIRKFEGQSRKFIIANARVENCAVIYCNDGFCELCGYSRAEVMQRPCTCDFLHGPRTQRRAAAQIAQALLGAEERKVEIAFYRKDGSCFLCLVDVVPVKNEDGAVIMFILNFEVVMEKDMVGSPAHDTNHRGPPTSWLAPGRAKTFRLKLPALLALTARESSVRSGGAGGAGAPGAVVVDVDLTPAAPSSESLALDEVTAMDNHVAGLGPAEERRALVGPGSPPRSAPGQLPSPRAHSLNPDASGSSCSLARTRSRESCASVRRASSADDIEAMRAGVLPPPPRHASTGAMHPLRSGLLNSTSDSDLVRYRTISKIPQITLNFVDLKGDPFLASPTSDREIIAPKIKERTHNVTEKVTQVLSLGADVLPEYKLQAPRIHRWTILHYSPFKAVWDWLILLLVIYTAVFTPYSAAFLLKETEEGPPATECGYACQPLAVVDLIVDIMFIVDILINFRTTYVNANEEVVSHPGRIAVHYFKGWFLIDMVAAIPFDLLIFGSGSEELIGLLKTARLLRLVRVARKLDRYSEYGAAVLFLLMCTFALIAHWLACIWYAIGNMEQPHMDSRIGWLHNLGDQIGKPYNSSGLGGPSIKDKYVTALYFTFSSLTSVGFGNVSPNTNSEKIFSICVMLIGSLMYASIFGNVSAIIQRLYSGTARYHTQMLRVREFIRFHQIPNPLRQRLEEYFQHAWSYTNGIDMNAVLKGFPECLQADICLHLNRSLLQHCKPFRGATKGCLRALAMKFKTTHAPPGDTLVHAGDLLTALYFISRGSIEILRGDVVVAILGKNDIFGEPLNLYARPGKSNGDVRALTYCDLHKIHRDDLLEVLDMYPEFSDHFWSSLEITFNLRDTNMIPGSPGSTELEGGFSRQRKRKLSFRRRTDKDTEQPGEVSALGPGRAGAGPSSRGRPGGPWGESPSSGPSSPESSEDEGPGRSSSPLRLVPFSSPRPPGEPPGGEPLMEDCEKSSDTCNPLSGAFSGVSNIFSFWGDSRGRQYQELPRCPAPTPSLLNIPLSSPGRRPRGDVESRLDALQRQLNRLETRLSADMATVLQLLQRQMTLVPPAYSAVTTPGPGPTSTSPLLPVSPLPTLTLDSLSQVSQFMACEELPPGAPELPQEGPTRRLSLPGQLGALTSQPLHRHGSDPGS

[12] = system: Rattus norvegicus; assay: Toxicity in diet-induced obese rat assessed as change in body weight at 3 mg/kg, po after 18 hrs (RVb = 6 g); type: organism-based; parameters: dose 3 mg/kg, route oral; conditions: in vivo
Summary of the method: (§1)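 Diet-induced obese rats dosed orally at 3 mg/kg and monitored for 18 h (overnight); body weight change and food intake compared with vehicle-treated animals.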

[13] = Drug level in rat brain at 1 mg/kg, iv after 4 hrs; type: ADME, organism-based; parameters: dose 1 mg/kg, route intravenous; conditions: read-out: Drug uptake
Summary of the method: (§2)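 Rats given 1 mg/kg intravenously; brain and plasma drug concentrations measured 4 h after dosing, and the brain/plasma ratio taken from these levels.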

[14] = Drug level in rat plasma at 1 mg/kg, iv after 4 hrs; type: ADME, organism-based; parameters: dose 1 mg/kg, route intravenous; conditions: read-out: Drug uptake; summary of the method: as §2
[15] = Ratio of drug level in brain to plasma in rat at 1 mg/kg, iv after 4 hrs; type: ADME, organism-based; parameters: dose 1 mg/kg, route intravenous; conditions: brain and plasma; summary of the method: as §2
[16] = system: Rattus norvegicus; assay: Toxicity in diet-induced obese rat assessed as change in body weight at 3 mg/kg, po after 18 hrs (RVb = 7 g); type: organism-based; parameters: dose 3 mg/kg, route oral; conditions: in vivo; summary of the method: as §1

| SMILES | Activity [1] [g] | Activity [2] [%] | EC50 [3] [µM] | Emax [4] [%] | IC50 [5] [µM] | IC50 [6] [µM] | Activity [7] [g] | bioavailability [8] [%] | half-life [9] [h] | clearance [10] [mL/min/kg] | IC50 [11] [µM] | Activity [12] [g] | concentration at 4 h [13] [nM] | concentration at 4 h [14] [nM] | Kp at 4 h [15] | Activity [16] [g] |
| --- | --- | --- | --- | --- | --- | --- | --- | --- | --- | --- | --- | --- | --- | --- | --- | --- |
| C[C@H](NC(=O)C(C)(C)Oc1ccc(C(F)(F)F)cn1)[C@@H](Cc1ccc(Cl)cc1)c1cccc(C#N)c1 [TARANABANT] | -10 | 49 | – | – | – | – | – | – | – | – | – | – | – | – | – | – |
| CC(C)(O)C(=O)c1oc2nc(-c3ccc(Cl)cc3Cl)c(-c3ccc(Cl)cc3)cc2c1NC(=O)CO | – | – | 0.7 | 18 | – | – | – | – | – | – | – | – | – | – | – | – |
| CC1(C)CC(NC(=O)CCO)c2cc(-c3ccc(Cl)cc3)c(-c3ccc(Cl)cc3Cl)nc2O1 (single isomer, unassigned; enantiomer 1) [N-(6-(4-CHLOROPHENYL)-7-(2,4-DICHLOROPHENYL)-2,2-DIMETHYL-3,4-DIHYDRO-2H-PYRANO[2,3-B]PYRIDIN-4-YL)-3-HYDROXYPROPANAMIDE (ENANTIOMERIC MIX)] | – | 48 | – | – | 0.0017 | 2.46 | -11 | 85 | 13 | 3 | 0.38 | – | – | – | – | – |
| CN1c2nc(-c3ccc(Cl)cc3Cl)c(-c3ccc(Cl)cc3)cc2C(C(=O)NCO)CC1(C)C (single isomer, unassigned; enantiomer 1) [6-(4-CHLOROPHENYL)-7-(2,4-DICHLOROPHENYL)-N-(HYDROXYMETHYL)-1,2,2-TRIMETHYL-1,2,3,4-TETRAHYDRO-1,8-NAPHTHYRIDINE-4-CARBOXAMIDE (ENANTIOMERIC MIX)] | – | 55 | – | – | 0.0037 | 0.801 | – | 25 | 4.2 | 12 | 0.04 | -8 | 76 | 380 | 0.88 | – |
| CC(C)(O)C(=O)NC1CC2(CCCCC2)Oc2nc(-c3ccccc3Cl)c(-c3ccc(Cl)cc3)cc21 (single isomer, unassigned; enantiomer 1) [N-(7'-(2-CHLOROPHENYL)-6'-(4-CHLOROPHENYL)-3',4'-DIHYDROSPIRO[CYCLOHEXANE-1,2'-PYRANO[2,3-B]PYRIDINE]-4'-YL)-2-HYDROXY-2-METHYLPROPANAMIDE (ENANTIOMERIC MIX)] | – | 28 | – | – | 0.0007 | 3.2 | – | 6 | 1.9 | 62 | – | – | 116 | 3500 | 3.5 | 3 |
